Results pooled from the literature.
Protocols differ between the studies behind these lines.
Target: Serine/threonine-protein kinase OSR1 (OXSR1, Homo sapiens, UniProt O95747)

| Compound | assay | setting | remaining binding |
| --- | --- | --- | --- |
| CS(=O)(=O)c1cc(C2(NC(=O)c3cncc4c3cnn4-c3ccc(F)cc3)CC2)ccn1 | cell-free assay, competition with immobilised ligand | 1 µM | 85% |
| C[C@H]1CCN(c2nccc(-c3cnn4ncccc34)n2)C1 | binding | 1 µM | 76% |
| O=C(c1ccc(Nc2nccc(-c3cc4ccccc4s3)n2)cc1)N1CCC(N2CCCC2)CC1 | binding, competition with immobilised ligand | 1 µM | 100% |
| C[C@H](c1cccc(C#N)c1)n1cc(Cl)cc(C(N)=O)c1=N | cell-free assay, competition with immobilised ligand | 1 µM | 81% |
| COc1cnc(Nc2cccc(S(N)(=O)=O)c2)nc1N1CCN(c2ccccc2)C(=O)C1 | binding, competition with immobilised ligand | 1 µM | 100% |
| COc1ccnn2ncc(-c3ccnc(N(C)C)n3)c12 | binding | 1 µM | 87% |
| C[C@@H](c1ccc(-n2cnc3c(N)ncnc32)cc1)N1CCc2nn(C)c(Cc3ccccc3)c2C1=O | binding, competition with immobilised ligand | 0.1 µM | 72% |
| CNC(=O)[C@@H]1CC[C@@H](n2c(-c3ccc4cnccc4c3)nc3ccc(C(=O)NCc4cccc(C(N)=O)c4)cc32)C1 | binding, competition with immobilised ligand | 1 µM | 100% |
| NS(=O)(=O)c1cc(NC(=O)Cc2ccccc2)ccc1Oc1cccc(Cl)c1 | cell-free assay, competition with immobilised ligand | 1 µM | 78% |
| O=C(NCC1CCOCC1)c1n[nH]cc1NC(=O)c1c(F)cccc1F | binding, competition with immobilised ligand | 1 µM | 73% |
| Cc1cc(C)c(-n2ccn3nc(-c4cccnc4)cc23)cc1NC(=O)c1cc(C#N)cc(S(F)(F)(F)(F)F)c1 | cell-free assay, competition with immobilised ligand | 0.1 µM | 87% |
| CN(C)c1ncc(F)c(-c2cnn3ncccc23)n1 | binding | 1 µM | 95% |
| O=C(c1ccc(Nc2ncc(Cl)c(-c3ccc(Cl)s3)n2)cc1)N1CCC(N2CCCC2)CC1 | binding, competition with immobilised ligand | 1 µM | 87% |
| CN(C)c1nccc(-c2cnn3ncccc23)n1 | binding | 1 µM | 100% |
| c1cncc(-c2cccc(Nc3nccc(NC4CCCCC4)n3)c2)c1 | binding, competition with immobilised ligand | 10 µM | 100% |
| O=C(NCCCN1CCOCC1)c1ccc(Nc2nccc(-c3cc4ccccc4s3)n2)cc1 | binding, competition with immobilised ligand | 1 µM | 77% |
| Cc1cnn2ncc(-c3ccnc(N(C)C)n3)c2c1 | binding | 1 µM | 84% |
| FC(F)(F)Oc1cccc(-c2cnc3ccc(-c4ccncc4)nn23)c1 | cell-free assay, competition with immobilised ligand | 5 µM | 82% |
| c1cnn2ncc(-c3ccnc(N4CCC45COC5)n3)c2c1 | binding | 1 µM | 62% |
| O=S(=O)(NC1CCC(c2cc(F)ccc2F)(S(=O)(=O)c2ccc(Cl)cc2)CC1)C(F)(F)F (stereo not shown) | cell-free assay, competition with immobilised ligand | 1 µM | 91% |
| N[C@H]1CCN(c2nccc(-c3cnn4ncccc34)n2)C1 | binding | 1 µM | 86% |
| O=C(Nc1cccnn1)N1CCC(=Cc2cccc(Oc3ccc(C(F)(F)F)cn3)c2)CC1 | cell-free assay, competition with immobilised ligand | 1 µM | 100% |
